# Assay results taken from ChEMBL document CHEMBL1146002, “Substituted N-(2-aminophenyl)-benzamides, (E)-N-(2-aminophenyl)-acrylamides and their analogues: novel classes of histone deacetylase inhibitors” (Bioorg Med Chem Lett, 2006).
# pIC50: −log10 of the molar value. Activity calls are given as the source filed them. No cut-off for these calls is given here.
# Key:
# Histone deacetylase 1 = Histone deacetylase 1 (Homo sapiens, UniProt Q13547); experiment: Inhibition of human recombinant HDAC1
# Chain of Histone deacetylase 1 (Q13547 whole entry): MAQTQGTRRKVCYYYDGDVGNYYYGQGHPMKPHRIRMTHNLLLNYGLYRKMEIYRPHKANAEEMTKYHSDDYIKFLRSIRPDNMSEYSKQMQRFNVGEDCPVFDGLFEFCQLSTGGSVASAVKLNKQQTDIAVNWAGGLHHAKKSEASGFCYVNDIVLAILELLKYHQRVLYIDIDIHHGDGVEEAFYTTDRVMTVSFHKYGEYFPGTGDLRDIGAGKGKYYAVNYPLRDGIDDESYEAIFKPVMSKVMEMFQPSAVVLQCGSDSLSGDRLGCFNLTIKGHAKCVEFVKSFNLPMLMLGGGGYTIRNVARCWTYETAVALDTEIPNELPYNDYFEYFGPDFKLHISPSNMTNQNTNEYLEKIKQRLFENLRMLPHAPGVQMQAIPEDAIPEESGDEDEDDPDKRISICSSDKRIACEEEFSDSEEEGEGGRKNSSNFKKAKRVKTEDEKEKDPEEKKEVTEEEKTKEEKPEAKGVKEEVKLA
# HCT-116 [1] = experiment: Antiproliferative activity against human HCT116 cells by MTT assay; type: functional, cell-based
# HCT-116 [2] = experiment: Antitumor activity against human HCT116 cells xenografted in mouse at 50 mg/kg, ip; type: functional; details: HCT-116, ip, route intraperitoneal, read-out: TGI
# Outline: (§1)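 Human tumour cells grown as xenografts in mice; compounds given daily by intraperitoneal injection. Antitumour activity is expressed as % tumour growth inhibition relative to vehicle-treated controls. Body weight was followed as the measure of gross toxicity.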
# SW48 = experiment: Antitumor activity against human SW48 cells xenografted in mouse at 50 mg/kg, ip; type: functional; details: route intraperitoneal, read-out: TGI; outline: as §1
# [3] = Half life in iv dosed rat; type: ADME, organism-based; details: in vivo
# HMEC = experiment: Cytotoxicity against human HMEC cells; type: functional, cell-based
# Outline: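 Cytotoxicity toward normal cells was measured as inhibition of proliferation of human normal mammary epithelial cells (HMEC), reported as IC50.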
# [4] = biological target: Histone deacetylase (Homo sapiens) (UniProt Q13547+O15379+Q9UBN7+Q92769+Q9UQL6+Q8WUI4+Q9BY41+Q96DB2+P56524+Q9UKV0+Q969S8); experiment: Inhibition of HDAC assessed as ability to induce histone acetylation in human T24 cells; type: functional, cell-based; details: T-24
# Outline: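 T24 human bladder carcinoma cells treated at […] for 16 h. Histones acid-extracted, separated by SDS–PAGE and immunoblotted with antibodies specific for acetylated histone H4; total H4 also probed. Dose-dependence judged from blot.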
# T-24 = experiment: Induction of p21 WAF1/Cip1 transcription in human T24 cells assessed by luciferase reporter gene activity; type: functional, cell-based
# HCT-116 [5] = experiment: Cell cycle arrest in human HCT116 cells at G2/M phase; type: functional, cell-based
# Outline: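 HCT116 cells treated with compounds in 1% DMSO for 16 h, then harvested by trypsinization and fixed. DNA was stained with propidium iodide and analysed by flow cytometry. The (G2+M)/S ratio is the percentage of gated cells in G2/M divided by the percentage in S phase.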
# [6] = Bioavailability in rat; type: ADME, organism-based; details: in vivo
SMILES,pIC50 (Histone deacetylase 1),pIC50 (HCT-116 [1]),further results
Nc1ccccc1NC(=O)/C=C/c1ccc(NCCNc2ccccc2)nc1,5.70,5.30,–
Nc1ccccc1NC(=O)/C=C/c1ccc(NCc2ccncc2)cc1,5.00,5.70,–
COc1cc(CNc2ccc(C(=O)Nc3ccccc3N)cn2)cc(OC)c1OC,5.30,5.52,–
COc1cc(N(C)Cc2ccc(/C=C/C(=O)Nc3ccccc3N)cc2)cc(OC)c1OC,5.52,5.30,–
Nc1ccccc1NC(=O)/C=C/c1ccc(NCc2ccc(OC(F)(F)F)cc2)nc1,5.70,5.40,–
COc1ccc(CNc2ccc(C(=O)Nc3ccccc3N)cn2)cc1,5.40,–,–
Nc1ccccc1NC(=O)/C=C/c1ccc(CNc2ccccc2)cc1,4.77,4.96,–
COc1ccc(CNc2ccc(/C=C/C(=O)Nc3ccccc3N)cn2)cc1,5.70,–,–
COc1ccc(CCNc2ccc(C(=O)Nc3ccccc3N)cn2)cc1,5.52,–,–
COc1ccc(NCc2ccc(C(=O)Nc3ccccc3N)cc2)cc1,6.22,5.70,–
Nc1ccccc1NC(=O)/C=C/c1ccc(NCc2ccncc2)nc1,5.40,5.15,–
COc1cc(CNc2ccc(C(=O)Nc3ccccc3N)cc2)cc(OC)c1OC,5.52,5.70,–
COc1ccc(CNc2ccc(C(=O)Nc3ccccc3N)cc2)cc1,5.70,6.00,–
Nc1ccccc1NC(=O)/C=C/c1ccc(NCc2ccc(F)cc2)nc1,5.30,5.70,–
COc1cc(NCc2ccc(C(=O)Nc3ccccc3N)cc2)cc(OC)c1OC,5.52,5.70,–
COc1ccc(NCc2ccc(/C=C/C(=O)Nc3ccccc3N)cc2)cc1OC,5.70,5.30,–
Nc1ccccc1NC(=O)/C=C/c1ccc(NCc2ccccc2)nc1,5.52,–,–
Nc1ccccc1NC(=O)/C=C/c1ccc(NCCCc2ccccc2)nc1,5.52,5.70,–
COc1ccc(NCc2ccc(/C=C/C(=O)Nc3ccccc3N)cc2)cc1,5.40,–,–
COc1cc(CNc2ccc(/C=C/C(=O)Nc3ccccc3N)cn2)cc(OC)c1OC,5.40,–,–
CN(C)c1ccc(CNc2ccc(/C=C/C(=O)Nc3ccccc3N)cn2)cc1,5.40,5.52,–
Nc1ccccc1NC(=O)/C=C/c1ccc(NCc2ccc([N+](=O)[O-])cc2)cc1,5.40,4.82,–
COc1ccccc1NCc1ccc(/C=C/C(=O)Nc2ccccc2N)cc1,4.66,–,–
COc1ccc(NCc2ccc(C(=O)Nc3ccccc3N)cc2)cc1OC,–,–,inhibition in vivo at 50 mg/kg (HCT-116 [2]): 66%; inhibition in vivo at 50 mg/kg (SW48): 66%; half-life [3]: 0.7 h; pIC50 (HMEC): 4.82; Activity [4]: Dose-dependent effect; Activity (T-24): Active; Activity (HCT-116 [5]): Active
COc1cc(NCc2ccc(/C=C/C(=O)Nc3ccccc3N)cn2)cc(OC)c1OC,5.52,–,–
Nc1ccccc1NC(=O)/C=C/c1ccc(NCc2ccc(OC(F)(F)F)cc2)cc1,5.30,4.30,–
COc1cccc(NCc2ccc(/C=C/C(=O)Nc3ccccc3N)cc2)c1,4.77,5.00,–
COc1cc(NCc2ccc(/C=C/C(=O)Nc3ccccc3N)cc2)cc(OC)c1OC,5.70,–,half-life [3]: 1.8 h; bioavailability [6]: 65%; pIC50 (HMEC): 4.41; Activity [4]: Dose-dependent effect; Activity (T-24): Active; Activity (HCT-116 [5]): Active
COc1ccc(CNc2ccc(/C=C/C(=O)Nc3ccccc3N)cc2)cc1,5.40,–,–
COc1ccc(CNc2ccc(C(=O)Nc3ccccc3N)cc2)cc1OC,5.40,–,–
